Results as given in article PMC9359741 (Clinical Cancer Research, 2022).
“And” between values parts separate entries of the source, which are not always exact repeats. Equal entries are not always repeated. Where two headings read alike, the source gives them in different places.

Experiments:
Type in all cases: in vivo, human
[1] = tested on: CSF-1R; assay: Phase 1b pharmacodynamic biomarkers
Method in brief: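 Blood was drawn for serum CSF-1 and CTX, plus serum osteoprotegerin and non-classical monocytes in Phase 2. Urine was collected for NTX. Samples were taken pre-dose on cycle 1 days 1, 8 and 15, on day 1 of later cycles and at discontinuation. Mean change on cycle 1 day 15 versus cycle 1 day 1 was summarized descriptively, with outliers excluded.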

[2] = Phase 2 plasma pharmacokinetics of ARRY-382 and metabolites; conditions: for RAUC (accumulation ratio), geometric mean (geometric %CV) / Ctrough, geometric mean (geometric %CV) / RCmax (accumulation ratio), geometric mean (geometric %CV): Cycle 2 day 1, 300 mg; for AUC(0-t) / AUC / Cmax / Tmax: human, plasma, oral, 300 mg; for AUC(0-t): AUClast; for AUC(0-t) / AUC / Cmax: geometric mean (geometric %CV); for AUC: AUCtau; for Tmax: median (range)
Method in brief: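 Blood was collected for plasma test compound and its N-oxide, N-desmethyl and sulfate metabolites. Trough samples were taken ≤120 min before the oral dose on cycle 1 day 15 and day 1 of cycles 3–6. Doses were 200–400 mg QD in Phase 1b and 300 mg QD in Phase 2. Non-compartmental parameters were estimated per patient in the PK set, reported as geometric mean (geometric %CV) and Tmax as median (range).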

[3] = tested on: patients with selected advanced solid tumors
Method in brief: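 Adults (≥18 y) with histologically or cytologically confirmed selected advanced solid tumours. Oral test compound started at 200 mg QD, with planned escalation to 400 mg QD, plus anti-PD-1 antibody 2 mg/kg IV every 3 weeks. DLT incidence defined the MTD (DLT criteria in supplement). AEs and lab abnormalities were graded by CTCAE v4.03 in all patients given ≥1 dose and summarized descriptively.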

[4] = Cycle 1 day 1, PD-1/PD-L1 IR, n = 18
[5] = Cycle 2 day 1, PD-1/PD-L1 IR, n = 6
[6] = Phase 1b, ARRY-382 200 mg, N = 6
[7] = Phase 1b, ARRY-382 300 mg, N = 6

Cc1cccc(Cn2nc(C3CC3)c3c(NC(=O)c4cnc5cc(OCCN6CCN(C)CC6)ccn45)cccc32)n1 [ARRY-382]
Change in mean CTX or NTX ([1]; cycle 1 day 15 compared with cycle 1 day 1): no changes | Increase in mean serum CSF-1 ([1]; cycle 1 day 15 versus cycle 1 day 1, P < 0.05): 4.5 fold | RAUC (accumulation ratio), geometric mean (geometric %CV) ([2]; Overall): 2.49 (35.6) | Ctrough, geometric mean (geometric %CV) ([2]; Overall, n = 15): 796 (86.9) ng/mL | RCmax (accumulation ratio), geometric mean (geometric %CV) ([2]; Overall, n = 15): 2.06 (41.9) | RAUC (accumulation ratio), geometric mean (geometric %CV) ([2]; PD-1/PD-L1 IR, n = 3): 2.67 (36.2) | Ctrough, geometric mean (geometric %CV) ([2]; PD-1/PD-L1 IR, n = 6): 878 (70.1) ng/mL | RCmax (accumulation ratio), geometric mean (geometric %CV) ([2]; PD-1/PD-L1 IR, n = 6): 2.52 (39.9) | RAUC (accumulation ratio), geometric mean (geometric %CV) ([2]; PDA, n = 3): 3.41 (23.6) | Ctrough, geometric mean (geometric %CV) ([2]; PDA, n = 4): 1,480 (17.5) ng/mL | RCmax (accumulation ratio), geometric mean (geometric %CV) ([2]; PDA, n = 4): 2.07 (53.6) | RAUC (accumulation ratio), geometric mean (geometric %CV) ([2]; prOVCA, n = 4): 1.87 (16.7) | Ctrough, geometric mean (geometric %CV) ([2]; prOVCA, n = 5): 438 (86.5) ng/mL | RCmax (accumulation ratio), geometric mean (geometric %CV) ([2]; prOVCA, n = 5): 1.62 (24.7) | AUC(0-t) ([2]; Cycle 1 day 1, Overall, n = 55): 6310 ng·h/mL | AUC(0-t) [2, 4]: 6320 ng·h/mL | AUC(0-t) ([2]; Cycle 1 day 1, PDA, n = 26): 6350 ng·h/mL | AUC(0-t) ([2]; Cycle 1 day 1, prOVCA, n = 11): 6210 ng·h/mL | AUC(0-t) ([2]; Cycle 2 day 1, Overall, n = 15): 28500 ng·h/mL | AUC(0-t) [2, 5]: 26600 ng·h/mL | AUC(0-t) ([2]; Cycle 2 day 1, PDA, n = 4): 47100 ng·h/mL | AUC(0-t) ([2]; Cycle 2 day 1, prOVCA, n = 5): 20700 ng·h/mL | AUC ([2]; Cycle 2 day 1, Overall, n = 15): 30600 ng·h/mL | AUC [2, 5]: 32100 ng·h/mL | AUC ([2]; Cycle 2 day 1, PDA, n = 4): 47100 ng·h/mL | AUC ([2]; Cycle 2 day 1, prOVCA, n = 5): 20700 ng·h/mL | Cmax ([2]; Cycle 1 day 1, Overall, n = 55): 1270 ng/mL | Cmax [2, 4]: 1240 ng/mL | Cmax ([2]; Cycle 1 day 1, PDA, n = 26): 1290 ng/mL | Cmax ([2]; Cycle 1 day 1, prOVCA, n = 11): 1260 ng/mL | Cmax ([2]; Cycle 2 day 1, Overall, n = 15): 2080 ng/mL | Cmax [2, 5]: 2130 ng/mL | Cmax ([2]; Cycle 2 day 1, PDA, n = 4): 2820 ng/mL | Cmax ([2]; Cycle 2 day 1, prOVCA, n = 5): 1580 ng/mL | Tmax [2, 4]: 1.97 h | Tmax ([2]; Cycle 1 day 1, prOVCA, n = 11): 2 h | Tmax [2, 5]: 2 h | Tmax ([2]; Cycle 2 day 1, PDA, n = 4): 3.03 h | Patients with DLTs ([3]; 300-mg cohort: Grade 3 acute pancreatitis): 1/6 | Patients with DLTs ([3]; 400-mg cohort: Grade 2 increased CPK, Grade 3 increased ALT, AST and bilirubin): 2/7 | MTD (and RP2D) of ARRY-382 in combination with pembrolizumab ([3]; Phase 1b): 300 mg QD | Patients with a Grade 4 AE ([3]; Phase 1b): 6 (31.6%) n (%) | Patients with a grade 3 AE ([3]; Phase 1b): 9 (47.4%) n (%) | Patients with ≥1 TEAE ([3]; Phase 1b): 94.7% | Permanently discontinued due to AEs ([3]; Phase 1b): 2 (10.5%) n (%) | Deaths ([3]; Phase 1b, 12 due to disease progression, 3 for reasons unknown): Fifteen | ARRY-382-related grade ≥3 AEs ([3]; Phase 1b, 200-mg cohort): 50.0% | Discontinued due to AEs (primary reason) ([3]; Phase 1b, 200-mg cohort, one patient): 16.7% | ARRY-382-related grade ≥3 AEs ([3]; Phase 1b, 300-mg cohort): 100.0% | ARRY-382-related SAE (Grade 3 ALT and AST increased) ([3]; Phase 1b, 300-mg cohort, one patient): 16.7% | ARRY-382-related grade ≥3 AEs ([3]; Phase 1b, 400-mg cohort): 42.9% | ARRY-382-related AEs: ALT increased [3, 6]: 2 (33.3) n (%) | ARRY-382-related AEs: AST increased [3, 6]: 1 (16.7) n (%) | ARRY-382-related AEs: All AEs [3, 6]: 5 (83.3%) n (%) and 5 (83.3) n (%) | ARRY-382-related AEs: Amylase increased [3, 6]: 1 (16.7) n (%) | ARRY-382-related AEs: Blood CPK increased [3, 6]: 2 (33.3) n (%) | ARRY-382-related AEs: Blood alkaline phosphatase increased [3, 6]: 1 (16.7) n (%) | ARRY-382-related AEs: Chills [3, 6]: 1 (16.7) n (%) | ARRY-382-related AEs: Fatigue [3, 6]: 2 (33.3) n (%) | ARRY-382-related AEs: Lipase increased [3, 6]: 1 (16.7) n (%) | ARRY-382-related AEs: Nausea [3, 6]: 0 (0.0) n (%) | ARRY-382-related AEs: Pruritus [3, 6]: 2 (33.3) n (%) | ARRY-382-related AEs: Pyrexia [3, 6]: 1 (16.7) n (%) | ARRY-382-related AEs: Rash maculo-papular [3, 6]: 1 (16.7) n (%) | ARRY-382-related AEs: Thrombocytopenia [3, 6]: 0 (0.0) n (%) | ARRY-382-related AEs: ALT increased [3, 7]: 3 (50.0) n (%) | ARRY-382-related AEs: AST increased [3, 7]: 5 (83.3) n (%) | ARRY-382-related AEs: All AEs [3, 7]: 6 (100.0%) n (%) and 6 (100.0) n (%) | ARRY-382-related AEs: Amylase increased [3, 7]: 3 (50.0) n (%) | ARRY-382-related AEs: Blood CPK increased [3, 7]: 3 (50.0) n (%) | ARRY-382-related AEs: Blood alkaline phosphatase increased [3, 7]: 2 (33.3) n (%)
